Experimental data collected from several papers.
Protocols differ between the studies behind these lines.
Target: SRSF protein kinase 3 (SRPK3, Homo sapiens, UniProt Q9UPE1)

| SMILES | assay | setting | remaining binding [%] |
| --- | --- | --- | --- |
| c1cncc(-c2cccc(Nc3nccc(NC4CCCCC4)n3)c2)c1 | binding, competition with immobilised ligand | 10 µM | 55 |
| C[C@@H]1CN(c2ccc3ncc(-c4ccc5[nH]nc(C6CC6)c5c4)n3n2)C[C@H](C)O1 | binding, competition with immobilised ligand | 50 nM | 97 |
| CN(C)c1nccc(-c2cnn3ncccc23)n1 | binding | 1 µM | 92 |
| CCCCN(CCCC)C(=O)CN1C[C@@H](c2cc(OC)c3c(c2)OCO3)[C@H](C(=O)O)[C@H]1CC(C)(C)CCC | cell-free assay, competition with immobilised ligand | 1 µM | 100 |
| O=C(Nc1c[nH]nc1C(=O)NC1CCNCC1)c1cc(F)cc(F)c1 | binding, competition with immobilised ligand | 1 µM | 88 |
| COc1ccnn2ncc(-c3ccnc(N(C)C)n3)c12 | binding | 1 µM | 67 |
| CNC(=O)[C@@H]1CC[C@@H](n2c(-c3ccc4cnccc4c3)nc3ccc(C(=O)NCc4cccc(C(N)=O)c4)cc32)C1 | binding, competition with immobilised ligand | 1 µM | 92 |
| C[C@@H](c1ccc(-n2cnc3c(N)ncnc32)cc1)N1CCc2nn(C)c(Cc3ccccc3)c2C1=O | binding, competition with immobilised ligand | 0.1 µM | 76 |
| Cc1cnn2ncc(-c3ccnc(N(C)C)n3)c2c1 | binding | 1 µM | 56 |
| C[C@H](NC(=O)c1cnc2n1[C@](C)(Cc1ccc(C#N)cc1)C(=O)N2c1cc(Cl)c(F)c(Cl)c1)C(=O)NC1(c2ccccn2)CC1 | cell-free assay, competition with immobilised ligand | 1 µM | 100 |
| Nc1ncc2c(n1)-c1c([nH]c3ccc(C#CC4CC4)cc13)CCCC2 | binding, competition with immobilised ligand | 1 µM | 90 |
| Cc1c(C(=O)O)cc(-c2ccc(C3CCNCC3)cc2)c2ccc(-c3ccc(C(F)(F)F)cc3)cc12 | binding, competition with immobilised ligand | 1 µM | 100 |
| F[C@@H]1CCN(c2nccc(-c3cnn4ncccc34)n2)C1 | binding | 1 µM | 100 |
| CCCOc1ccc([C@@H]2[C@@H](C(=O)O)[C@H](c3ccc4c(c3)OCO4)CN2CC(=O)Nc2c(CC)cccc2CC)cc1 | cell-free assay, competition with immobilised ligand | 1 µM | 93 |
| N#Cc1ccccc1CSc1nnc2c(n1)[nH]c1ccccc12 | binding, competition with immobilised ligand | 10 µM | 75 |
| O=C(NCCCN1CCOCC1)c1ccc(Nc2ncc(Cl)c(-c3ccc(Cl)s3)n2)cc1 | binding, competition with immobilised ligand | 1 µM | 100 |
| O=C(Nc1cccnn1)N1CC(C/C=C/c2cncc(Oc3ccc(C(F)(F)F)cn3)n2)C1 | cell-free assay, competition with immobilised ligand | 1 µM | 100 |
| FC(F)(F)Oc1cccc(-c2cnc3ccc(-c4ccncc4)nn23)c1 | binding, competition with immobilised ligand | 5 µM | 41 |
| CS(=O)(=O)N1CCCC(NC(=O)[C@H](CCC2CCCCC2)NC(=O)c2ccc(CNC(=O)c3cnc4ccccn34)cc2)C1 (stereo partly drawn) | cell-free assay, competition with immobilised ligand | 0.1 µM | 100 |
| N[C@@H]1CCN(c2nccc(-c3cnn4ncccc34)n2)C1 | binding | 1 µM | 81 |
| O=C(c1ccc(Nc2nccc(-c3cc4ccccc4s3)n2)cc1)N1CCC(N2CCCC2)CC1 | binding, competition with immobilised ligand | 1 µM | 100 |
| C[C@@H]1CCN(c2nccc(-c3cnn4ncccc34)n2)C1 | binding | 1 µM | 55 |
| O=C(c1ccc(Nc2ncc(Cl)c(-c3cc4ccccc4s3)n2)cc1)N1CCC(N2CCCC2)CC1 | binding, competition with immobilised ligand | 1 µM | 100 |
| CO[C@H]1CC[C@H](CNc2ccc(S(=O)(=O)NC(=O)c3ccc(N4CCN(CC5=C(c6ccc(Cl)cc6)CC(C)(C)CC5)CC4)cc3Oc3cnc4[nH]ccc4c3)cc2[N+](=O)[O-])CC1 | cell-free assay, competition with immobilised ligand | 1 µM | 100 |
